Entries after “also recorded” stand apart in the source; their conditions may differ. Each block holds one substance with its values, some of them ahead of it. Ends that are not written are not given here.
What was measured:
[1] = tested on: collagen; settings: ref unpublished studies; cited from earlier work
[2] = Circular dichroism secondary structure of GQLY variants; assay type: physicochemical; settings: 1 mg/mL, pH 8.5 sodium borate buffer; for Antiparallel / Helix / Others / Parallel / Turn: CD far-UV 190-250 nm, BESTSEL; for Structure difference between variants by CD: SRR-hyd vs GSG-hyd
Outline: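 Peptides at 1 mg/mL in pH 8.5 sodium borate buffer, quartz cell. Far-UV spectra 190–250 nm, baseline-corrected. Secondary-structure fractions fitted by least squares at each wavelength point, separating antiparallel β-sheet by twist angle and regular from distorted α-helix.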

[3] = Peptide association with chondroitin sulfate; assay type: physicochemical; settings: for Decrease in peptides associated per disaccharide / Percent Decrease in total peptide associated/GAG: with CS, before vs after 1 M NaCl and 8 M urea wash
Outline: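 Chondroitin sulfate (10 mg/mL) reacted overnight at pH 4.5 with peptide (theoretical 16% disaccharide substitution) in 0.1 M MES/8 M urea/0.2 wt% NaCl, with EDC 0.5:1 per disaccharide or without EDC. Stopped at pH 8.5, tangential-flow filtered (10 kDa). Agitated 30 min in 1 M NaCl/8 M urea, spin-filtered (10 kDa) and water-exchanged three times. Peptide measured by A280 against standard curves, before and after wash.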

[4] = SRR-hyd conjugation to GAG backbones; assay type: physicochemical; settings: following salt washing
Outline: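 Heparin, hyaluronic acid, chondroitin sulfate or dermatan sulfate (10 mg/mL) coupled to peptide with EDC (0.5:1 per disaccharide) in 0.1 M MES/8 M urea/0.2 wt% NaCl, pH 4.5, overnight. Quenched at pH 8.5, purified by tangential flow over a 10 kDa membrane, lyophilised. Peptide content from 280 nm absorbance using peptide standard curves, expressed per disaccharide (GAG mass divided by disaccharide mass).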

[5] = tested on: platelet adhesion to immobilized fibrillar collagen; assay: Inhibition of platelet adhesion to immobilized fibrillar collagen under flow; assay type: cell-based; settings: even at high concentrations; human whole blood, 1000 s−1
Outline: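 Flow channels coated with fibrillar type I collagen (100 μg/mL, 1 h, room temperature) and PBS-washed. Channels pre-incubated 1 h with test compound, or with its heparin or peptide component alone, at increasing concentrations, then flushed. Citrated human whole blood, pooled and used within 3 h, stained with Calcein-AM 30 min at 37 °C. Conjugate added to blood, perfused at 1000 s−1. Adherent platelets imaged by fluorescence and normalised to untreated control.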

[6] = tested on: platelet binding; settings: ref Biran & Pond, 2017; Linhardt et al., 2008; cited from earlier work

Substance: GQLYKSILY
Collagen binding [1]: also binding to collagen

Substance: GQLYKSILYGSGSG-hydrazide
Antiparallel [2]: 25.6
Helix [2]: 6.2
Others [2]: 53.9
Parallel [2]: 0
Turn [2]: 14.3
Structure difference between variants by CD [2]: minimal difference in their structure
Decrease in peptides associated per disaccharide [3]: 1.1%
Percent Decrease in total peptide associated/GAG [3]: 15%

Substance: GQLYKSILYGSGSGSRR-hydrazide
Antiparallel [2]: 21.8
Helix [2]: 5.5
Others [2]: 59.2
Parallel [2]: 0
Turn [2]: 13.5
Structure difference between variants by CD [2]: minimal difference in their structure
Peptide association with CS, with EDC ([3]; after EDC reaction, initial 10 kDa purification): significantly more peptide association when using the SRR-hyd variant compared to the GSG-hyd variant; also recorded: more SRR-hyd associated with CS compared to the SRR-amide variant
Decrease in peptides associated per disaccharide [3]: 5.2%
Percent Decrease in total peptide associated/GAG [3]: 32%

Substance: chondroitin sulfate [CS]
GQLY (SRR-hyd) conjugation supported by the GAG backbone [4]: same intermediate level of GQLY conjugation

Substance: dermatan sulfate [DS]
GQLY (SRR-hyd) conjugation supported by the GAG backbone [4]: same intermediate level of GQLY conjugation

Substance: heparin
GQLY (SRR-hyd) conjugation supported by the GAG backbone [4]: greatest GQLY conjugation
Platelet inhibition, in words [5]: no significant platelet inhibition
Platelet binding suppression [6]: known to suppress platelet binding

The next lines start with the values.

Peptide association with CS, without EDC ([3]; absence of EDC, initial 10 kDa purification): equivalent
Decrease in peptides associated per disaccharide [3]: 5.7%
Substance: GQLYKSILYGSGSGSRR-NH2

GQLY (SRR-hyd) conjugation supported by the GAG backbone [4]: least
Substance: hyaluronic acid [HA]
